How the values were obtained:
U-937 [1] = assay: Growth inhibition of human U937 cells; assay type: functional
Summary of the method: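 Proliferating U937 human leukemic cells were exposed to the compounds. Potency is reported as GI50, the concentration giving 50% growth inhibition. Toxicity was checked separately at up to 100 µM, as LC50.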

Tubulin = Tubulin (Bos taurus, UniProt Q6B856+Q862L2+Q862F3); assay: Inhibition of tubulin polymerization using bovine brain tubulin; assay type: functional
U-937 [2] = assay: Toxicity towards human U937 cells.; assay type: cell-based

Structure (SMILES)	GI50 (U-937 [1]) [µM]	IC50 (Tubulin) [µM]	LC50 (U-937 [2]) [µM]
COc1ccc(CNc2nc(NCc3ccc(OC)cc3)c3ncn(C4CCNCC4)c3n2)cc1	6	5	40
COc1ccc(CNc2nc(NCc3ccc(OC)cc3)c3[nH]cnc3n2)cc1	18	50	
COc1ccc(CNc2nc(NCc3ccc(OC)cc3)c3ncn(C4CCOC4)c3n2)cc1 (stereo unspecified)	4	5	
COc1ccc(CNc2nc(NCc3ccc(OC)cc3)c3ncn(C4CCCC4)c3n2)cc1	2	3	
COc1ccc(CNc2nc(NCc3ccc(OC)cc3)c3ncn(C4CCCCC4)c3n2)cc1	0.2	2	
COc1ccc(CNc2nc(NCc3ccc(OC)cc3)c3ncn(C4CCC(O)CC4)c3n2)cc1 (stereo unspecified)	2	3	

Further lines, with some results ahead:

GI50 (U-937 [1]) [µM]	IC50 (Tubulin) [µM]	Structure (SMILES)	LC50 (U-937 [2]) [µM]
12	25	COc1ccc(CNc2nc(NCc3ccc(OC)cc3)c3ncn(C)c3n2)cc1	
5	5	COc1ccc(CNc2nc(NCc3ccc(OC)cc3)c3ncn(C4CCC4)c3n2)cc1	
6	25	CCn1cnc2c(NCc3ccc(OC)cc3)nc(NCc3ccc(OC)cc3)nc21	
4	8	COc1ccc(CNc2nc(NCc3ccc(OC)cc3)c3ncn(C(C)C)c3n2)cc1 [MYOSEVERIN]	
